In ChEMBL document CHEMBL1157464, “1-[(3-Aryloxy-3-aryl)propyl]-1H-imidazoles, new imidazoles with potent activity against Candida albicans and dermatophytes. Synthesis, structure-activity relationship, and molecular modeling studies” (J Med Chem, 2008):
In brackets after ≈: the same amount, converted by molar mass.

Assays:
Candida albicans [1] = experiment: Antifungal activity against Candida albicans ATCC 10261 at 35 degC after 48 hrs by broth microdilution test; format: functional; conditions: for MIC50: read-out: MIC50
Outline: (§1)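 Broth microdilution per NCCLS M27-A2. Stocks in 100% DMSO, diluted in RPMI 1640 with 0.165 M MOPS at pH 7.0; final range 0.25–128 µg/mL. Inoculum 1000–5000 cells/mL from SDA subcultures. […] C. parapsilosis ATCC22019 served as QC strain.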

Candida parapsilosis = experiment: Antifungal activity against Candida parapsilosis ATCC 22019 at 35 degC after 48 hrs by broth microdilution test; format: functional; conditions: for MFC: read-out: MFC; outline: as §1
Arthrodermataceae [2] = experiment: Antifungal activity against dermatophytes at 28 degC after 7 days by broth microdilution test; format: functional; conditions: 168 h
Outline: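 Ten clinical isolates (two M. canis, five M. gypseum, three T. mentagrophytes) tested by NCCLS M38-A broth microdilution in MOPS-buffered RPMI 1640, pH 7.0, over 0.25–128 µg/mL. Conidial/hyphal suspension from PDA slants (28 °C, 7 days) adjusted to 65–70% transmittance at OD530, then diluted 1:50.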

Arthrodermataceae [3] = experiment: Antifungal activity against dermatophytes at 28 degC after 5 days by broth microdilution test; conditions: for MFC: Arthrodermataceae
Candida albicans [4] = experiment: Antifungal activity against fluconazole-sensitive Candida albicans Fe40 at 35 degC after 48 hrs by broth microdilution test; format: functional; outline: as §1
Arthrodermataceae [5] = experiment: Antifungal activity against dermatophytes at 28 degC after 48 to 96 hrs by broth microdilution test
[6] = Cytotoxicity against human U937 cells assessed as reduction of cell viability after 24 hrs by MTT assay; format: cell-based, U-937
Outline: (§2)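 U937 and K562 cells, from ATCC, plated at 5 × 10^4/mL in phenol-red-free RPMI-1640 with 20% FBS and penicillin/streptomycin. Compounds added 2 h later at 25–100 µg/mL, then 24 h at 37 °C. MTT at 1 mg/mL for 3 h, formazan dissolved in isopropanol with 0.1 N HCl, absorbance read at 570 nm. CC50 is the concentration reducing viability by 50% versus the drug-free control.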

Candida albicans [7] = experiment: Antifungal activity against fluconazole-resistant Candida albicans isolated from oropharyngeal or vaginal disease patient after 48 hrs by broth microdilution test; format: functional
[8] = Cytotoxicity against human K562 cells after assessed as reduction of cell viability 24 hrs by MTT assay; format: cell-based; outline: as §2
Candida albicans [9] = experiment: Antifungal activity against Candida albicans ATCC 10261 at 35 degC after 48 to 96 hrs by broth microdilution test; format: functional
Outline: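 Minimal fungicidal concentration for Candida. […] MFC is the lowest concentration allowing fewer than two colonies (99% killing).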

[10] = Candida albicans, ATCC 10261, 48 h
[11] = Lodderomyces parapsilosis, ATCC 22019, 48 h
[12] = Candida albicans, ATCC 10261, 48 h, read-out: MIC
[13] = Candida albicans, ATCC 10261, 48 h, read-out: MIC90
[14] = Lodderomyces parapsilosis, ATCC 22019, 48 h, read-out: MIC
[15] = Candida albicans, ATCC 10261, read-out: MFC

Row | Structure (SMILES) | MIC50 (Candida albicans [1]; [10]) | MFC (Candida parapsilosis; [11]) | MIC (Arthrodermataceae [2]) | MIC50 (Arthrodermataceae [2]) | MIC90 (Arthrodermataceae [2]) | MFC90 (Arthrodermataceae [3]) | MFC (Arthrodermataceae [3]) | MIC (Candida albicans [4]) | MFC50 (Arthrodermataceae [5]) | CC50 at 24 h [6] | MIC (Candida albicans [7]) | CC50 at 24 h [8] | MFC50 (Candida albicans [9]) | MFC90 (Candida albicans [9]) | MIC (Candida albicans [1]; [12]) | MIC90 (Candida albicans [1]; [13]) | MIC (Candida parapsilosis; [14]) | MFC (Candida albicans [9]; [15]) | further results
1 | Clc1ccc(OC(CCn2ccnc2)c2ccccc2)c(Cl)c1 (racemic) | 8 µg/mL (≈ 23 µM) | 8 µg/mL (≈ 23 µM) | 9.2 µg/mL (≈ 26.5 µM) | 8 µg/mL (≈ 23 µM) | 8 µg/mL (≈ 23 µM) | 32 µg/mL (≈ 92.2 µM) | 28.8 µg/mL (≈ 82.9 µM) | 2 µg/mL (≈ 5.76 µM) | 16 µg/mL (≈ 46.1 µM) | 166 µM | 7.2 µg/mL (≈ 20.7 µM) | 121 µM | 8 µg/mL (≈ 23 µM) | 16 µg/mL (≈ 46.1 µM) | – | – | – | – | MIC (Candida albicans [1]): 5.3 µg/mL (≈ 15.3 µM); MIC90 (Candida albicans [1]): 8 µg/mL (≈ 23 µM); MIC (Candida parapsilosis): 2 µg/mL (≈ 5.76 µM); MFC (Candida albicans [9]): 11.4 µg/mL (≈ 32.8 µM)
2 | Cc1ccc(OC(CCn2ccnc2)c2ccc(C)cc2)cc1 (stereo unspecified) | 4 µg/mL (≈ 13.1 µM) | 8 µg/mL (≈ 26.1 µM) | 8 µg/mL (≈ 26.1 µM) | 8 µg/mL (≈ 26.1 µM) | 8 µg/mL (≈ 26.1 µM) | 32 µg/mL (≈ 104 µM) | 30.4 µg/mL (≈ 99.2 µM) | 4 µg/mL (≈ 13.1 µM) | 32 µg/mL (≈ 104 µM) | 263 µM | 4.8 µg/mL (≈ 15.7 µM) | 191 µM | 16 µg/mL (≈ 52.2 µM) | 32 µg/mL (≈ 104 µM) | 4 µg/mL (≈ 13.1 µM) | 4 µg/mL (≈ 13.1 µM) | 2 µg/mL (≈ 6.53 µM) | 20.5 µg/mL (≈ 66.9 µM) | –
3 | Clc1ccc(OC(CCn2ccnc2)c2ccc(Cl)cc2)cc1 (stereo unspecified) | 4 µg/mL (≈ 11.5 µM) | 8 µg/mL (≈ 23 µM) | – | – | – | – | – | 4 µg/mL (≈ 11.5 µM) | – | 327 µM | 8 µg/mL (≈ 23 µM) | 265 µM | 16 µg/mL (≈ 46.1 µM) | 32 µg/mL (≈ 92.2 µM) | 5.5 µg/mL (≈ 15.8 µM) | 8 µg/mL (≈ 23 µM) | 4 µg/mL (≈ 11.5 µM) | 21.5 µg/mL (≈ 61.9 µM) | –
4 | Cc1ccc(OC(CCn2ccnc2)c2ccc(F)cc2)cc1 (stereo unspecified) | 4 µg/mL (≈ 12.9 µM) | 32 µg/mL (≈ 103 µM) | 10 µg/mL (≈ 32.2 µM) | 8 µg/mL (≈ 25.8 µM) | 16 µg/mL (≈ 51.6 µM) | 16 µg/mL (≈ 51.6 µM) | 16 µg/mL (≈ 51.6 µM) | 4 µg/mL (≈ 12.9 µM) | 16 µg/mL (≈ 51.6 µM) | 120 µM | 9.6 µg/mL (≈ 30.9 µM) | 383 µM | 16 µg/mL (≈ 51.6 µM) | 32 µg/mL (≈ 103 µM) | 7 µg/mL (≈ 22.6 µM) | 8 µg/mL (≈ 25.8 µM) | 4 µg/mL (≈ 12.9 µM) | 23 µg/mL (≈ 74.1 µM) | –
5 | Fc1ccc(C(CCn2ccnc2)Oc2cc(Cl)cc(Cl)c2)cc1 (stereo unspecified) | 8 µg/mL (≈ 21.9 µM) | 4 µg/mL (≈ 11 µM) | 16.2 µg/mL (≈ 44.4 µM) | 16 µg/mL (≈ 43.8 µM) | 16 µg/mL (≈ 43.8 µM) | 32 µg/mL (≈ 87.6 µM) | 28.5 µg/mL (≈ 78 µM) | 8 µg/mL (≈ 21.9 µM) | 32 µg/mL (≈ 87.6 µM) | 160 µM | 12.8 µg/mL (≈ 35 µM) | 98.1 µM | 16 µg/mL (≈ 43.8 µM) | 16 µg/mL (≈ 43.8 µM) | 8.8 µg/mL (≈ 24.1 µM) | 16 µg/mL (≈ 43.8 µM) | 1 µg/mL (≈ 2.74 µM) | 11.7 µg/mL (≈ 32 µM) | –
6 | Clc1ccc(C(CCn2ccnc2)Oc2cc(Cl)cc(Cl)c2)cc1 (stereo unspecified) | 8 µg/mL (≈ 21 µM) | 4 µg/mL (≈ 10.5 µM) | 5 µg/mL (≈ 13.1 µM) | 4 µg/mL (≈ 10.5 µM) | 8 µg/mL (≈ 21 µM) | 16 µg/mL (≈ 41.9 µM) | 10 µg/mL (≈ 26.2 µM) | – | 8 µg/mL (≈ 21 µM) | 180 µM | – | 135 µM | 16 µg/mL (≈ 41.9 µM) | 16 µg/mL (≈ 41.9 µM) | 7.7 µg/mL (≈ 20.2 µM) | 16 µg/mL (≈ 41.9 µM) | 1 µg/mL (≈ 2.62 µM) | 16.5 µg/mL (≈ 43.2 µM) | –
7 | Clc1ccc(C(CCn2ccnc2)Oc2ccc(Cl)cc2Cl)cc1 (stereo unspecified) | 2 µg/mL (≈ 5.24 µM) | 8 µg/mL (≈ 21 µM) | 9.8 µg/mL (≈ 25.7 µM) | 8 µg/mL (≈ 21 µM) | 16 µg/mL (≈ 41.9 µM) | 16 µg/mL (≈ 41.9 µM) | 11 µg/mL (≈ 28.8 µM) | 2 µg/mL (≈ 5.24 µM) | 8 µg/mL (≈ 21 µM) | 172 µM | 6.4 µg/mL (≈ 16.8 µM) | 68.8 µM | 4 µg/mL (≈ 10.5 µM) | 8 µg/mL (≈ 21 µM) | 2.85 µg/mL (≈ 7.47 µM) | 4 µg/mL (≈ 10.5 µM) | 1 µg/mL (≈ 2.62 µM) | 5.12 µg/mL (≈ 13.4 µM) | –
8 | Clc1ccc(OC(CCn2ccnc2)c2ccccc2)cc1 (stereo unspecified) | 2 µg/mL (≈ 6.39 µM) | 32 µg/mL (≈ 102 µM) | 18.4 µg/mL (≈ 58.8 µM) | 16 µg/mL (≈ 51.2 µM) | 32 µg/mL (≈ 102 µM) | 32 µg/mL (≈ 102 µM) | 25.6 µg/mL (≈ 81.8 µM) | 2 µg/mL (≈ 6.39 µM) | 16 µg/mL (≈ 51.2 µM) | 200 µM | 6.4 µg/mL (≈ 20.5 µM) | 256 µM | 8 µg/mL (≈ 25.6 µM) | 16 µg/mL (≈ 51.2 µM) | 3.3 µg/mL (≈ 10.5 µM) | 4 µg/mL (≈ 12.8 µM) | 4 µg/mL (≈ 12.8 µM) | 10.3 µg/mL (≈ 32.9 µM) | –
